According to ChEMBL document CHEMBL1921736, “Evaluation of new chalcone derivatives as polyphenol oxidase inhibitors” (Bioorg Med Chem Lett, 2011):
Active and inactive are the calls of the source. The rule behind the calls is not given here.

Assays:
[1] = Competitive inhibition of diphenolase activity of banana tyrosinase using catechol as substrate by Lineweaver-Burk double reciprocal plot analysis; design: species or system Musa acuminata
How it was run: (§1)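 Tyrosinase (PPO) extracted from banana, then purified on a Sepharose 4B-L-tyrosine-p-aminobenzoic acid affinity column; all purification steps at 25 °C. Activity measured with catechol as substrate by following the absorbance increase at 420 nm. Residual activity was followed over a range of inhibitor concentrations, and progress curves were compared with uninhibited enzyme activity.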

[2] = Inhibition of diphenolase activity of banana tyrosinase using catechol as substrate by spectrophotometry; design: species or system Musa acuminata; how it was run: as §1
Musa acuminata [3] = assay: Inhibition of diphenolase activity of banana tyrosinase using catechol as substrate at 50 uM by spectrophotometry; how it was run: as §1
Musa acuminata [4] = assay: Activation of diphenolase activity of banana tyrosinase using catechol as substrate at 50 uM by spectrophotometry; how it was run: as §1

Row | SMILES | Ki [1] [nM] | IC50 [2] [nM] | inhibition (Musa acuminata [3]) | Activity (Musa acuminata [4])
1 | Cc1ccc(C(=O)/C=C/c2ccc(NC(=O)Nc3ccc(F)cc3)cc2)cc1 | 59 | 217 |  | 
2 | O=C(Nc1ccc(F)cc1)Nc1ccc(/C=C/C(=O)c2ccc(Cl)cc2)cc1 | 117 | 133 |  | 
3 | Cc1ccc(/C=C/C(=O)c2ccc(NC(=O)Nc3ccccc3)cc2)cc1 |  |  | inactive | Active
4 | Cc1ccc(NC(=O)Nc2ccc(/C=C/C(=O)c3ccc(Cl)cc3)cc2)cc1 | 129 | 238 |  | 
5 | O=C(Nc1ccccc1)Nc1ccc(C(=O)/C=C/c2ccc(Br)cc2)cc1 |  |  | inactive | Active
6 | COc1ccc(C(=O)/C=C/c2ccc(NC(=O)Nc3ccc(C)cc3)cc2)cc1 | 22 | 289 |  | 
7 | COc1ccc(/C=C/C(=O)c2ccc(NC(=O)Nc3ccc(C)cc3)cc2)cc1 |  |  | inactive | Active
8 | COc1cccc(NC(=O)Nc2ccc(/C=C/C(=O)c3ccccc3)cc2)c1 | 240 | 244 |  | 
9 | COc1ccc(/C=C/C(=O)c2ccc(NC(=S)Nc3ccccc3)cc2)cc1 |  |  | inactive | Active
10 | COc1ccc(/C=C/C(=O)c2ccc(NC(=S)Nc3ccc(C)cc3)cc2)cc1 |  |  | inactive | Active
11 | Cc1ccc(NC(=O)Nc2ccc(C(=O)/C=C/c3ccc(Br)cc3)cc2)cc1 |  |  | inactive | Active
12 | Cc1ccc(NC(=O)Nc2ccc(C(=O)/C=C/c3ccc(Cl)cc3)cc2)cc1 |  |  | inactive | Active
13 | COc1ccc(/C=C/C(=O)c2ccc(NC(=O)Nc3ccccc3)cc2)cc1 |  |  | inactive | Active
14 | O=C(Nc1ccccc1)Nc1ccc(C(=O)/C=C/c2ccc(Cl)cc2)cc1 |  |  | inactive | Active
15 | Cc1ccc(/C=C/C(=O)c2ccc(NC(=O)Nc3ccc(C)cc3)cc2)cc1 |  |  | inactive | Active
16 | O=C(/C=C/c1ccc(Cl)cc1)c1ccc(NC(=S)Nc2ccccc2)cc1 |  |  | inactive | Active
17 | Cc1ccc(NC(=O)Nc2ccc(/C=C/C(=O)c3ccc(C)cc3)cc2)cc1 | 67 | 134 |  | 
18 | COc1cccc(NC(=O)Nc2ccc(/C=C/C(=O)c3ccc(Cl)cc3)cc2)c1 | 59 | 152 |  | 
19 | O=C(Nc1ccccc1)Nc1ccc(/C=C/C(=O)c2ccccc2)cc1 | 37 | 172 |  | 
20 | Cc1ccc(NC(=S)Nc2ccc(C(=O)/C=C/c3ccc(Cl)cc3)cc2)cc1 |  |  | inactive | Active
21 | Cc1ccc(NC(=O)Nc2ccc(/C=C/C(=O)c3ccccc3)cc2)cc1 | 57 | 241 |  | 
22 | O=C(Nc1ccc(F)cc1)Nc1ccc(/C=C/C(=O)c2ccccc2)cc1 | 125 | 177 |  | 
